Assays:
[1] = target: T1, Retinoic acid receptor RXR-alpha (Homo sapiens, UniProt P19793); experiment: Antagonist activity at human RXRalpha expressed in […] cells assessed as inhibition of LG-100268-induced transactivation; type: functional, cell-based, HEK293
T1 sequence (P19793 whole entry): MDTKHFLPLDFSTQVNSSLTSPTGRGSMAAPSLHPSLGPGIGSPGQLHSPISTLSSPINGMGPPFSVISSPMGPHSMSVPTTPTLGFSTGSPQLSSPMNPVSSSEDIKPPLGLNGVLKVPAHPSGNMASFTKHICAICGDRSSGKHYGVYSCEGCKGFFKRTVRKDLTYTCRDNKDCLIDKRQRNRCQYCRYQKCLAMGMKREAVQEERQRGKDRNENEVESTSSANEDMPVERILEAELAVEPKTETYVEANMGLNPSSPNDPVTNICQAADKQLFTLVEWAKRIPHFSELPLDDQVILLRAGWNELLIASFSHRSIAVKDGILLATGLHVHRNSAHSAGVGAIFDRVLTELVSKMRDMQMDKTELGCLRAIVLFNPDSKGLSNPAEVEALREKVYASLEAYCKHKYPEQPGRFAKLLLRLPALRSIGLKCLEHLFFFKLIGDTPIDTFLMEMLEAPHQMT

[2] = target: T1, Retinoic acid receptor RXR-alpha; experiment: Antagonist activity at human RXRalpha expressed in […] cells assessed as inhibition of 9-cis-retinoic acid-induced transactivation; type: functional, cell-based, HEK293
[3] = Bioavailability in rat at 1 mg/kg, iv and 3 mg/kg, po; type: ADME, organism-based; settings: in vivo
Summary of the method: (§1)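 Rats given the compound as a 1 mg/kg intravenous bolus or 3 mg/kg perorally as a suspension. Blood was sampled at various time points up to 24 h, and parent compound levels were measured by LC/MS. Clearance, terminal half-life and steady-state volume of distribution come from the iv profile, Cmax and tmax from the po profile, and bioavailability from comparing iv and po dosing.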

[4] = Cmax in rat at 3 mg/kg, po; type: ADME, organism-based; set-up: dose 3 mg/kg, route oral; settings: in vivo; summary of the method: as §1
[5] = Plasma clearance in rat at 1 mg/kg, iv; type: ADME, organism-based; set-up: dose 1 mg/kg, route intravenous; summary of the method: as §1
[6] = Terminal elimination half life in rat at 1 mg/kg, iv; type: ADME, organism-based; set-up: dose 1 mg/kg, route intravenous; settings: in vivo; summary of the method: as §1
[7] = Tmax in rat at 3 mg/kg, po; type: ADME, organism-based; set-up: dose 3 mg/kg, route oral; settings: in vivo; summary of the method: as §1
[8] = Volume of distribution at steady state in rat at 1 mg/kg, iv; type: ADME, organism-based; set-up: dose 1 mg/kg, route intravenous; settings: in vivo, read-out: Vdss; summary of the method: as §1

Compound: CCCN1c2ccc(NS(=O)(=O)CCC)cc2N=C(c2ccc(C(=O)O)cc2)c2cc3c(cc21)C(C)(C)CCC3(C)C
- IC50 [1]: 0.84 µM
- IC50 [2]: 0.55 µM

Compound: CCCS(=O)(=O)Nc1ccc2c(c1)N=C(c1ccc(C(=O)O)cc1)c1cc3c(cc1N2CC)C(C)(C)CCC3(C)C
- IC50 [1]: 0.57 µM
- IC50 [2]: 0.34 µM

Compound: CCCN1c2ccc(NS(=O)(=O)c3ccc(F)cc3)cc2N=C(c2ccc(C(=O)O)cc2)c2cc3c(cc21)C(C)(C)CCC3(C)C
- IC50 [1]: 0.81 µM
- IC50 [2]: 0.13 µM

Compound: CCCN1c2ccc(NS(=O)(=O)c3cccc(C(F)(F)F)c3)cc2N=C(c2ccc(C(=O)O)cc2)c2cc3c(cc21)C(C)(C)CCC3(C)C
- bioavailability [3]: 21%
- Cmax [4]: 0.519 µM
- clearance [5]: 0.4 L/h/kg
- half-life [6]: 1.8 h
- Tmax [7]: 4 h
- IC50 [1]: 0.19 µM
- Vd [8]: 1.1 L/kg
- IC50 [2]: 0.076 µM

Compound: CCCCS(=O)(=O)Nc1ccc2c(c1)N=C(c1ccc(C(=O)O)cc1)c1cc3c(cc1N2CCC)C(C)(C)CCC3(C)C
- IC50 [1]: 0.85 µM
- IC50 [2]: 0.14 µM

Compound: CN1c2ccc(NS(=O)(=O)/C=C/c3ccccc3)cc2N=C(c2ccc(C(=O)O)cc2)c2cc3c(cc21)C(C)(C)CCC3(C)C
- IC50 [1]: 2.9 µM
- IC50 [2]: 0.4 µM

Compound: CN1c2ccc(NS(=O)(=O)c3cccc4ccccc34)cc2N=C(c2ccc(C(=O)O)cc2)c2cc3c(cc21)C(C)(C)CCC3(C)C
- IC50 [1]: 3.4 µM
- IC50 [2]: 0.85 µM

Compound: COc1ccc(S(=O)(=O)Nc2ccc3c(c2)N=C(c2ccc(C(=O)O)cc2)c2cc4c(cc2N3C)C(C)(C)CCC4(C)C)cc1
- IC50 [1]: 2.5 µM
- IC50 [2]: 0.47 µM

Compound: CN1c2ccc(NS(=O)(=O)c3cccc(F)c3)cc2N=C(c2ccc(C(=O)O)cc2)c2cc3c(cc21)C(C)(C)CCC3(C)C
- IC50 [1]: 2.3 µM
- IC50 [2]: 1.2 µM

Compound: CN1c2ccc(NS(=O)(=O)c3ccc(C(F)(F)F)cc3)cc2N=C(c2ccc(C(=O)O)cc2)c2cc3c(cc21)C(C)(C)CCC3(C)C
- IC50 [1]: 2.2 µM
- IC50 [2]: 1.1 µM

Compound: CN1c2ccc(NS(=O)(=O)c3ccccc3C(F)(F)F)cc2N=C(c2ccc(C(=O)O)cc2)c2cc3c(cc21)C(C)(C)CCC3(C)C
- IC50 [1]: 2.6 µM
- IC50 [2]: 1.4 µM

Compound: CN1c2ccc(NS(=O)(=O)c3ccccc3)cc2N=C(c2ccc(C(=O)O)cc2)c2cc3c(cc21)C(C)(C)CCC3(C)C
- IC50 [1]: 1.4 µM
- IC50 [2]: 0.51 µM

Compound: CCCC(=O)Nc1ccc2c(c1)N=C(c1ccc(C(=O)O)cc1)c1cc3c(cc1N2C)C(C)(C)CCC3(C)C
- IC50 [1]: 3.9 µM
- IC50 [2]: 1.8 µM

Compound: CCNC(=O)Nc1ccc2c(c1)N=C(c1ccc(C(=O)O)cc1)c1cc3c(cc1N2C)C(C)(C)CCC3(C)C
- IC50 [1]: 7.4 µM
- IC50 [2]: 7.3 µM

Compound: CCS(=O)(=O)Nc1ccc2c(c1)N=C(c1ccc(C(=O)O)cc1)c1cc3c(cc1N2C)C(C)(C)CCC3(C)C
- IC50 [1]: 4.9 µM
- IC50 [2]: 0.84 µM

Compound: Cc1ccc(S(=O)(=O)Nc2ccc3c(c2)N=C(c2ccc(C(=O)O)cc2)c2cc4c(cc2N3C)C(C)(C)CCC4(C)C)cc1
- IC50 [1]: 2.5 µM
- IC50 [2]: 0.43 µM

Compound: CN1c2ccc(NS(=O)(=O)c3cc(C(F)(F)F)cc(C(F)(F)F)c3)cc2N=C(c2ccc(C(=O)O)cc2)c2cc3c(cc21)C(C)(C)CCC3(C)C
- IC50 [1]: 4.1 µM
- IC50 [2]: 1.2 µM

Compound: CN1c2ccc(NCc3ccccc3)cc2N=C(c2ccc(C(=O)O)cc2)c2cc3c(cc21)C(C)(C)CCC3(C)C
- IC50 [1]: > 100 µM
- IC50 [2]: > 10 µM

Compound: CNc1ccc2c(c1)N=C(c1ccc(C(=O)O)cc1)c1cc3c(cc1N2C)C(C)(C)CCC3(C)C
- IC50 [1]: > 100 µM
- IC50 [2]: > 10 µM

Compound: CN1c2ccc(NC(=O)c3ccc(F)cc3)cc2N=C(c2ccc(C(=O)O)cc2)c2cc3c(cc21)C(C)(C)CCC3(C)C
- IC50 [1]: 1.6 µM
- IC50 [2]: 1.7 µM

Compound: CCN1c2ccc(NC(=O)Cc3ccc(F)cc3)cc2N=C(c2ccc(C(=O)O)cc2)c2cc3c(cc21)C(C)(C)CCC3(C)C
- IC50 [1]: 1.2 µM
- IC50 [2]: 0.72 µM

Compound: CN1c2ccc(NS(=O)(=O)c3ccc(-c4ccccc4)cc3)cc2N=C(c2ccc(C(=O)O)cc2)c2cc3c(cc21)C(C)(C)CCC3(C)C
- IC50 [1]: 6.2 µM
- IC50 [2]: 1.3 µM

Compound: CN1c2ccc(NC(=O)C34CC5CC(CC(C5)C3)C4)cc2N=C(c2ccc(C(=O)O)cc2)c2cc3c(cc21)C(C)(C)CCC3(C)C
- IC50 [1]: 7.2 µM
- IC50 [2]: 2.9 µM

Compound: CN1c2ccc(NS(=O)(=O)c3ccc(F)cc3)cc2N=C(c2ccc(C(=O)O)cc2)c2cc3c(cc21)C(C)(C)CCC3(C)C
- IC50 [1]: 1.7 µM
- IC50 [2]: 0.19 µM

Compound: CN1c2ccc(NC(=O)c3cccc(C(F)(F)F)c3)cc2N=C(c2ccc(C(=O)O)cc2)c2cc3c(cc21)C(C)(C)CCC3(C)C
- IC50 [1]: 4.1 µM
- IC50 [2]: 4.2 µM

Compound: CN1c2ccc(NS(C)(=O)=O)cc2N=C(c2ccc(C(=O)O)cc2)c2cc3c(cc21)C(C)(C)CCC3(C)C
- IC50 [1]: 4.4 µM
- IC50 [2]: 2.4 µM

Compound: CCCCNc1ccc2c(c1)N=C(c1ccc(C(=O)O)cc1)c1cc3c(cc1N2C)C(C)(C)CCC3(C)C
- IC50 [1]: > 100 µM
- IC50 [2]: > 10 µM

Compound: CN1c2ccc(NC(=O)NCc3ccccc3)cc2N=C(c2ccc(C(=O)O)cc2)c2cc3c(cc21)C(C)(C)CCC3(C)C
- IC50 [1]: 2.5 µM
- IC50 [2]: 2.8 µM

Compound: CN1c2ccc(NC(=O)c3ccccc3)cc2N=C(c2ccc(C(=O)O)cc2)c2cc3c(cc21)C(C)(C)CCC3(C)C
- IC50 [1]: 2 µM
- IC50 [2]: 0.9 µM

Compound: CN1c2ccc(NC(=O)C3CCCCC3)cc2N=C(c2ccc(C(=O)O)cc2)c2cc3c(cc21)C(C)(C)CCC3(C)C
- IC50 [1]: 4.5 µM
- IC50 [2]: 1.5 µM

Compound: CCCS(=O)(=O)Nc1ccc2c(c1)N=C(c1ccc(C(=O)O)cc1)c1cc3c(cc1N2C)C(C)(C)CCC3(C)C
- IC50 [1]: 2.1 µM
- IC50 [2]: 0.25 µM

Compound: CN1c2ccc(NC(=O)Cc3ccc(F)cc3)cc2N=C(c2ccc(C(=O)O)cc2)c2cc3c(cc21)C(C)(C)CCC3(C)C
- IC50 [1]: 1.3 µM
- IC50 [2]: 0.88 µM

Compound: CN1c2ccc(NC(=O)Cc3ccccc3)cc2N=C(c2ccc(C(=O)O)cc2)c2cc3c(cc21)C(C)(C)CCC3(C)C
- IC50 [1]: 2.5 µM
- IC50 [2]: 0.97 µM

Compound: CNC(=O)Nc1ccc2c(c1)N=C(c1ccc(C(=O)O)cc1)c1cc3c(cc1N2C)C(C)(C)CCC3(C)C
- IC50 [1]: 14 µM
- IC50 [2]: 15 µM

Compound: CCCCNC(=O)Nc1ccc2c(c1)N=C(c1ccc(C(=O)O)cc1)c1cc3c(cc1N2C)C(C)(C)CCC3(C)C
- IC50 [1]: 3.4 µM
- IC50 [2]: 3.3 µM

Compound: CCCCS(=O)(=O)Nc1ccc2c(c1)N=C(c1ccc(C(=O)O)cc1)c1cc3c(cc1N2CC)C(C)(C)CCC3(C)C
- IC50 [1]: 0.32 µM
- IC50 [2]: 0.2 µM

Compound: CCC(=O)Nc1ccc2c(c1)N=C(c1ccc(C(=O)O)cc1)c1cc3c(cc1N2C)C(C)(C)CCC3(C)C
- IC50 [1]: 7.1 µM
- IC50 [2]: 2.2 µM

Compound: CN1c2ccc(NS(=O)(=O)c3cccc(C(F)(F)F)c3)cc2N=C(c2ccc(C(=O)O)cc2)c2cc3c(cc21)C(C)(C)CCC3(C)C
- IC50 [1]: 1.5 µM
- IC50 [2]: 0.48 µM

Compound: CN1c2ccc(NC(=O)/C=C/c3ccccc3)cc2N=C(c2ccc(C(=O)O)cc2)c2cc3c(cc21)C(C)(C)CCC3(C)C
- IC50 [1]: 5.2 µM
- IC50 [2]: 1.5 µM

Compound: CCCNC(=O)Nc1ccc2c(c1)N=C(c1ccc(C(=O)O)cc1)c1cc3c(cc1N2C)C(C)(C)CCC3(C)C
- IC50 [1]: 5.2 µM
- IC50 [2]: 6.2 µM

Compound: CN1c2ccc(NS(=O)(=O)c3ccccc3F)cc2N=C(c2ccc(C(=O)O)cc2)c2cc3c(cc21)C(C)(C)CCC3(C)C
- IC50 [1]: 4.4 µM
- IC50 [2]: 2.3 µM

Compound: CN1c2ccc(NS(=O)(=O)Cc3ccccc3)cc2N=C(c2ccc(C(=O)O)cc2)c2cc3c(cc21)C(C)(C)CCC3(C)C
- IC50 [1]: 5.2 µM
- IC50 [2]: 1 µM

Compound: CCN1c2ccc(NS(=O)(=O)c3cccc(C(F)(F)F)c3)cc2N=C(c2ccc(C(=O)O)cc2)c2cc3c(cc21)C(C)(C)CCC3(C)C
- bioavailability [3]: 36%
- Cmax [4]: 0.468 µM
- clearance [5]: 0.5 L/h/kg
- half-life [6]: 2.1 h
- Tmax [7]: 4.7 h
- IC50 [1]: 0.16 µM
- Vd [8]: 1.2 L/kg
- IC50 [2]: 0.095 µM

Compound: CC(C)C(=O)Nc1ccc2c(c1)N=C(c1ccc(C(=O)O)cc1)c1cc3c(cc1N2C)C(C)(C)CCC3(C)C
- IC50 [1]: 5.6 µM
- IC50 [2]: 1.9 µM

Compound: CCCN1c2ccc(NC(=O)Cc3ccc(F)cc3)cc2N=C(c2ccc(C(=O)O)cc2)c2cc3c(cc21)C(C)(C)CCC3(C)C
- IC50 [1]: 3.9 µM
- IC50 [2]: 3.1 µM

Compound: CCN1c2ccc(NS(=O)(=O)c3ccc(F)cc3)cc2N=C(c2ccc(C(=O)O)cc2)c2cc3c(cc21)C(C)(C)CCC3(C)C
- IC50 [1]: 0.42 µM
- IC50 [2]: 0.22 µM

Compound: CCCCS(=O)(=O)Nc1ccc2c(c1)N=C(c1ccc(C(=O)O)cc1)c1cc3c(cc1N2C)C(C)(C)CCC3(C)C
- IC50 [1]: 0.91 µM
- IC50 [2]: 0.37 µM
